Source: PubChem BioAssay (several laboratories)
An excerpt weighted towards active compounds, which were near 4.9% of everything screened.
APP 5'UTR act – APP 5'UTR luciferase reporter activation; SH-SY5Y APP 5'UTR luciferase reporter, luminescence; zero percent = DMSO vehicle wells; activation, % at 2 µM; actives 1% (n = 190,000); AID 1276;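 active = activation above a set limit, based on mean plus 3 SD of controls, cut at about 140% in these data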
STAT1 blocker – inhibitors of IFN-gamma induced STAT1 signaling; AID 920; NIH 3T3 STAT1-luciferase reporter, luminescence; actives 0.35% (n = 200,000); inhibition, % at 5.5 µM;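 active = inhibition above a set limit, the mean inhibition across all tested compounds plus 3 SD, cut at about 34% in these data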;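 note: 0% = IFN-gamma with DMSO and 100% = IFN-gamma with 300 µM nifuroxazide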
STAT3 inh – STAT3 signaling inhibition | U3A cells, IL-6 STAT3-luciferase reporter, luminescence; host cell line lacks STAT1 | inhibition, % at 5.5 µM | actives 0.89% (n = 190,000);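 active = inhibition above the mean inhibition across all screened compounds plus 3 SD, cut at about 44% in these data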;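 note: 0% = DMSO only wells and 100% = 100 µM nifuroxazide control wells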
NF-kB neuron act – NF-kB expression increase, human neuronal cells; actives 1.6% (n = 190,000); NF-kB reporter expression; active compounds read high; fold change at 12.5 µM; in the data active = fold change above about 3.3
STAT1 activator – activators of IFN-gamma induced STAT1 signaling | AID 932 | actives 2.6% (n = 200,000) | activation (% of control), % at 5.5 µM | NIH 3T3 STAT1-luciferase reporter, luminescence; 100% = IFN-gamma alone, no compound;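 active = activation above the screen-wide mean activation plus 3 SD, cut at about 130% in these data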;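 note: raw ratio to IFN-gamma control signal so 100% means no change and 0% no light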
STAT3 activator – increases IL-6 driven STAT3 reporter signal; actives 0.91% (n = 190,000); AID 871; activation (% of control), % at 5.6 µM; U3A cells, IL-6 STAT3-luciferase reporter, luminescence; 100% = signal with IL-6 EC80 alone;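 active = activation above the screen-wide mean of compound activation plus 3 SD, cut at about 130% in these data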;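 note: 0% = background luminescence of wells with medium and substrate only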
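Assay system – human STAT1-deficient U3A cells with stable STAT3-luciferase reporter · Also added – IL-6 (33 ng/mL) · Schedule – compound 1 h, then IL-6 6 h at 37 °C · Technique – reporter luminescence signal · Evaluation – % activation versus median of IL-6-stimulated wells · Benchmarks – IL-6-only wells as 100% reference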
STAT1 act conf – confirmation of STAT1 signaling activators; NIH 3T3 STAT1-luciferase reporter, IFN-gamma potentiation, luminescence; 100% = IFN-gamma EC80 alone, no compound; shares compounds with STAT1 activator; actives 97% (n = 1,200); activation (% of control), % at 5.7 µM;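 active = activation above a set limit carried over from the earlier primary STAT1 screen, cut at about 140% in these data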;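 note: simple ratio to median IFN-gamma plus DMSO wells so 0% means no light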
NFkB act STAT1ct – activates NF-kappaB, counter-screen to STAT1 activators. AID 1306. actives 43% (n = 1,200). activation (% of control), % at 5.7 µM. shares compounds with STAT1 activator. HEK293T NF-kB luciferase reporter, TNF-alpha stimulated, luminescence; 100% = TNF-alpha with vehicle only;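 active = activation above the mean of solvent-only control wells plus 3 SD, set per campaign, cut at about 130% in these data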;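 note: TNF-alpha given at a submaximal dose yielding about 80% of full reporter signal; values are well signal over median control so 100% means no change and 0% no light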
STAT3 act 2 – human STAT3 activation in STAT1 activator counter-screen. actives 46% (n = 1,200). activation (% of control), % at 5.7 µM. U3A cells STAT3-luciferase reporter, IL-6, luminescence; cells lack STAT1; 100 = IL-6 alone, no compound effect. shares compounds with STAT1 activator. AID 1316;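 active = activation above the solvent-only control well mean plus 3 SD, set per plate batch, cut at about 110% in these data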;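 note: 0% = no luminescence and 100% = median IL-6 plus DMSO wells; higher means more STAT3 reporter activation so hits are non-selective activators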
Numbers without * were called inactive; nt = not tested or not shown.

SMILES	APP 5'UTR act	STAT1 blocker	STAT3 inh	NF-kB neuron act	STAT1 activator	STAT3 activator	STAT1 act conf	NFkB act STAT1ct	STAT3 act 2
O=C(O)c1ccc(N/N=C/c2cccc(F)c2)cc1	124	-68	-12	5*	161*	110	203*	102	118*
CC(=O)N(C)c1ccc(NC(=O)c2ccc([N+](=O)[O-])cc2Cl)cc1	9	-9	1	0.99	108	99	nt	nt	nt
Cc1ccccc1C1(CCN2CCCCC2)CCOC(C)(C)C1 (configuration not stated)	16	2	-11	1.2	99	108	nt	nt	nt
O=C(/C=C\Nc1ccc(Br)cc1)c1cccnc1	210*	-70	14	8.8*	162*	91	198*	117	90
N/C(=N\OC(=O)COc1ccccc1Cl)c1ccccn1	201*	-88	-2	7.3*	178*	103	207*	139*	116*
COc1cc(C2NC(=O)NC(c3ccccc3)=C2C(C)=O)cc(Cl)c1OCC(=O)O (configuration not stated)	0	1	2	1.3	99	106	nt	nt	nt
Cc1nc(-c2ccc(NC(=O)c3ccccc3Br)cc2)cs1	79	-57	4	4.8*	151*	96	174*	129	102
CCCCCN(C(=O)NC(=O)Nc1ccc(C)cc1)S(=O)(=O)c1ccccc1	6	-2	0	1	102	96	nt	nt	nt
CCCCCCNC(=O)CCCCCNS(=O)(=O)c1ccc(Br)cc1	-14	2	2	1	97	100	nt	nt	nt
NNC(=O)c1ccc(CSc2nc3ccccc3[nH]2)cc1	5	-8	-12	1.4	107	110	nt	nt	nt
CC(C)CN(C(=O)C(c1ccccc1)c1ccccc1)c1c(N)n(CC(C)C)c(=O)[nH]c1=O	4	10	16	1.1	91	93	nt	nt	nt
O=C(Nc1nc2ccc(F)cc2s1)c1cccs1	112	-60	19	7.4*	159*	87	246*	132	105
Clc1cnc(N/N=C/c2ccco2)c(Cl)c1	155*	-66	15	4.2*	159*	86	151*	111	92
Cc1cc(-c2ccn[nH]2)c(C)s1	1	-7	12	0.91	105	99	nt	nt	nt
COc1cccc(-c2cc(C(=O)N3CCCCC3C)no2)c1 (configuration not stated)	133	-59	-22	3.6*	154*	122	181*	134*	123*
Cc1ccc(-n2ncc3c(NCc4ccco4)ncnc32)cc1C	129	-58	8	4.7*	154*	100	181*	140*	106
COc1ccc(NC(=O)/C(C#N)=C/c2ccc(Sc3nncn3C)c([N+](=O)[O-])c2)cc1	12	2	6	nt	97	99	nt	nt	nt
Cn1c(=NC(=O)C2CCCCC2)sc2cc([N+](=O)[O-])ccc21	13	-5	1	0.91	103	109	nt	nt	nt
CC1(c2ccccc2)CC(C)(C)N2C(=O)Cc3cccc1c32 (configuration not stated)	-9	17	-8	1	84	114	nt	nt	nt
C=CCN1CCN(C(CCC)c2nnnn2Cc2ccco2)CC1 (configuration not stated)	-5	-6	5	1.2	104	101	nt	nt	nt
Fc1ccc(-n2nnc(-c3ccnc4ccccc34)n2)cc1	142*	-74	nt	4.8*	171*	nt	203*	139*	117*
CCc1ccc(NC(=O)c2cnn(-c3ccccc3)c2C)cc1	155*	-97	28	5.9*	185*	78	252*	114	87
Cc1cc(/C=C2/NC(=O)N(c3ccccc3)C2=O)c(C)n1-c1cccnc1	86	-58	-10	1.2	151*	112	192*	132	119*
N/C(=N\OC(=O)c1ccc2c(c1)OCO2)c1cccc([N+](=O)[O-])c1	85	-61	-4	3.2	153*	106	198*	126	118*
CCN1C(=S)SC(=O)C1=C1C=C(C)N(CCO)C(C)=C1	121	-60	-1	2.8	158*	105	190*	128	124*
SMILES	APP 5'UTR act	STAT1 blocker	STAT3 inh	NF-kB neuron act	STAT1 activator	STAT3 activator	STAT1 act conf	NFkB act STAT1ct	STAT3 act 2
S=C(c1ccc(-c2cc(Cl)ccc2Cl)o1)N1CCOCC1	20	-10	0	1.1	107	104	nt	nt	nt
CS(=O)(=O)Nc1cccc2[nH]ncc12	-14	0	19	0.91	98	88	nt	nt	nt
CN1C(=O)SC(Nc2ccccc2)C1=O (configuration not stated)	12	-4	-4	1.1	106	106	nt	nt	nt
COC(=O)c1c(NC(=O)CN2CCC3(O)CCCCC3C2c2cc(OC)ccc2OC)sc(C)c1C (configuration not stated)	5	5	-15	0.57	95	114	nt	nt	nt
NCCc1c(-c2ccccc2)n(-c2ccccc2)c2ccccc12	11	-13	-6	0.61	112	104	nt	nt	nt
O=C(c1ccccc1)c1cccs1	5	2	8	nt	97	97	nt	nt	nt
O=C(Nc1ccc(N2CCCC2)cc1)c1ccc(Br)o1	57	-72	19	2.9	166*	87	217*	134*	103
Clc1ccccc1Nc1nc(-c2cccnc2)cs1	195*	-77	0	7.8*	168*	102	226*	134*	111*
CCCCC1=C([O-])C2N=CC=CC2=[N+](c2ccccn2)C1=O (configuration not stated)	-8	8	12	1.2	93	92	nt	nt	nt
O=C(Nc1ccc2c(c1)OCCO2)c1cccs1	142*	-59	-7	5.2*	153*	105	173*	125	108
Cc1ccc(NC(=O)CN(c2ccc(Cl)cc2)S(=O)(=O)c2cc([N+](=O)[O-])ccc2Cl)c(C)c1	17	3	-8	1.1	96	111	nt	nt	nt
CC(=O)Nc1nc(C)c(-c2csc(Nc3ccccn3)n2)s1	102	-98	-7	1.7	191*	112	221*	142*	120*
COc1ccc(C(=O)/C=C/Nc2cccc(C)n2)cc1OC	36	-86	1	4.1*	171*	101	209*	130	108
Cc1ccc(/C=C/C(=O)Nc2ccccc2C(N)=O)cc1	183*	-60	33	5.3*	152*	75	180*	112	88
